Columns and labels:
Cavia porcellus = species on record: Cavia porcellus; test: Percent maximal inhibition (Emax) was measured using guinea pig ileum assay (GPI).; type: functional
Mu-type opioid receptor [1] = target: Mu-type opioid receptor (Cavia porcellus, UniProt P97266); test: Inhibitory activity measured against Opioid receptor mu 1 using guinea pig ileum assay (GPI).; type: tissue-based
Outline: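 Longitudinal muscle-myenteric plexus from the ileum of male Hartley guinea pigs (150–400 g) in oxygenated Krebs bicarbonate at 37 °C under 1 g tension. Electrical stimulation at 0.1 Hz with 0.4-ms pulses at supramaximal voltage. Agonist exposure was 3 min, followed by rinse and 8 min re-equilibration. Percent inhibition of contraction was fitted to a logistic equation for IC50; duplicates, 2–4 experiments.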

Mu-type opioid receptor [2] = target: T1, Mu-type opioid receptor (Rattus norvegicus, UniProt P33535); test: Binding affinity measured against [3H]CTOP (Opioid receptor mu 1) in rat brain using radioreceptor binding assays.; type: tissue-based
T1 sequence (P33535 whole entry): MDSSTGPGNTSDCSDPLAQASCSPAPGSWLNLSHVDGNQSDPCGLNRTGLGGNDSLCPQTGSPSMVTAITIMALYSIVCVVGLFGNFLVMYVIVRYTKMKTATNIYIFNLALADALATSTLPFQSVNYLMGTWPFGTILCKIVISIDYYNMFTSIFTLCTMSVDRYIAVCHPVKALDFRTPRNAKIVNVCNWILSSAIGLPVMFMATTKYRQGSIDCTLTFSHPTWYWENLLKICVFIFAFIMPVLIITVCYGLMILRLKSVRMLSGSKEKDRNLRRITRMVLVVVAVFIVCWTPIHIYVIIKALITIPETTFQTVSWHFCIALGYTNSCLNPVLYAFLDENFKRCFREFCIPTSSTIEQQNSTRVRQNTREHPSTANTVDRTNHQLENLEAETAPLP
Outline: (§1)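 Male Sprague-Dawley rat whole brain minus cerebellum, homogenised and washed three times (30 min at 25 °C in 50 mM Tris) to remove endogenous opioids. Homogenate at 0.5% final was incubated with 0.5 nM [3H]CTOP in 50 mM Tris-HCl pH 7.4 containing 5 mM MgCl2 and BSA 1 mg/mL for 120 min at 25 °C. Nonspecific binding was defined with 1 μM naltrexone. Bound ligand was collected by filtration and counted by scintillation; duplicates, 2–4 experiments.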

[3] = target: T2, Delta-type opioid receptor (Rattus norvegicus, UniProt P33533); test: Inhibitory activity measured against [3H]DPDPE (Opioid receptor delta 1 ligand) in rat brain using radioreceptor binding assays.; type: tissue-based
T2 sequence (P33533 whole entry): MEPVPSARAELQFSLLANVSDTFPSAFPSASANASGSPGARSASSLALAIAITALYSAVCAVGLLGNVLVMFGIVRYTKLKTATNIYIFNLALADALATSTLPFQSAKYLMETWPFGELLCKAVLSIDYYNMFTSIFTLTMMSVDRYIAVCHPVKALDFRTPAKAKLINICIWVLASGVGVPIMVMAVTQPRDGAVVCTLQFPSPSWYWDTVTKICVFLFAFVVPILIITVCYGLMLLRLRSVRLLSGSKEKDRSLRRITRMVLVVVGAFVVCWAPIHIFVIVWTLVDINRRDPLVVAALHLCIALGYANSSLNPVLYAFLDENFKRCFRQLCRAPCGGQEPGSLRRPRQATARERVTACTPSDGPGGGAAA
Outline: (§2)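 Male Sprague-Dawley rat brain membranes (minus cerebellum), washed three times to remove endogenous opioids. Specific binding was defined as that displaced by 1 μM naltrexone. Filtration and scintillation counting; duplicates, 2–4 experiments.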

Mu-type opioid receptor [4] = target: T1, Mu-type opioid receptor; test: Inhibitory activity measured against [3H]CTOP (Opioid receptor mu 1) in rat brain using radioreceptor binding assays.; type: tissue-based; outline: as §1
[5] = target: T2, Delta-type opioid receptor; test: Binding affinity measured against [3H]DPDPE (Opioid receptor delta 1 ligand) in rat brain using radioreceptor binding assays.; type: tissue-based; outline: as §2
[6] = target: Delta-type opioid receptor (Mus musculus, UniProt P32300); test: Inhibitory activity measured against Opioid receptor delta 1 using mouse vas deference assay (MVD).
Chain of Delta-type opioid receptor (Mus musculus, UniProt P32300) (P32300 whole entry): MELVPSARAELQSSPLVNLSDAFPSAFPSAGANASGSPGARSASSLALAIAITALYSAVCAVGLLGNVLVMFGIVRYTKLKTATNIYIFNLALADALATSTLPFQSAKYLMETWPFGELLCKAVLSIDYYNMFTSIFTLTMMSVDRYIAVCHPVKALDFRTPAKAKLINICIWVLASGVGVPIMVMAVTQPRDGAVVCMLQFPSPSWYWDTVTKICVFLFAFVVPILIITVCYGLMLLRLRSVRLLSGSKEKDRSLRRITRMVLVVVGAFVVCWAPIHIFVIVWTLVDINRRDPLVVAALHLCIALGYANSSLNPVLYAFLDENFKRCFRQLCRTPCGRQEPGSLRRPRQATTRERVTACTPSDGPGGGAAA
Outline: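 Vas deferens from male ICR mice (25–30 g) in magnesium-free oxygenated Krebs bicarbonate at 37 °C under 0.5 g tension. Electrical stimulation at 0.1 Hz with 2.0-ms pulses at supramaximal voltage. Agonist contact was 3 min.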

Chain of Mu-type opioid receptor (Cavia porcellus, UniProt P97266) (P97266 whole entry): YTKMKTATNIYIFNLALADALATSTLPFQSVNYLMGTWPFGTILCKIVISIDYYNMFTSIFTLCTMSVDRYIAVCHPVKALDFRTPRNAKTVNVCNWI

Row | SMILES | E max (Cavia porcellus) | IC50 (Mu-type opioid receptor [1]) | Ki (Mu-type opioid receptor [2]) | IC50 [3] | IC50 (Mu-type opioid receptor [4]) | Ki [5] | IC50 [6]
1 | C[C@H](c1ccccc1)[C@H]1NC(=O)CNC(=O)[C@H](NC(=O)[C@@H](N)Cc2ccc(O)cc2)C(C)(C)SSC(C)(C)[C@H](C(=O)O)NC1=O | 100% | – | – | – | – | – | –
2 | C[C@H](c1ccc([N+](=O)[O-])cc1)[C@@H]1NC(=O)CNC(=O)[C@H](NC(=O)[C@@H](N)Cc2ccc(O)cc2)C(C)(C)SSC(C)(C)[C@H](C(=O)O)NC1=O [listing 1 of 2 here] | – | 2.7 µM | 24 nM | 4.2 nM | 105 nM | 3.4 nM | 27 nM
3 | C[C@H](c1ccc([N+](=O)[O-])cc1)[C@@H]1NC(=O)CNC(=O)[C@H](NC(=O)[C@@H](N)Cc2ccc(O)cc2)C(C)(C)SSC(C)(C)[C@H](C(=O)O)NC1=O [listing 2 of 2 here] | 74% | – | – | – | – | – | –
4 | C[C@@H](c1ccccc1)[C@H]1NC(=O)CNC(=O)[C@H](NC(=O)[C@@H](N)Cc2ccc(O)cc2)C(C)(C)SSC(C)(C)[C@H](C(=O)O)NC1=O | 100% | – | – | – | – | – | –
5 | C[C@@H](c1ccc([N+](=O)[O-])cc1)[C@H]1NC(=O)CNC(=O)[C@H](NC(=O)[C@@H](N)Cc2ccc(O)cc2)C(C)(C)SSC(C)(C)[C@H](C(=O)O)NC1=O [listing 1 of 2 here] | – | 12.3 µM | 240 nM | 222 nM | 1020 nM | 180 nM | 1790 nM
6 | C[C@@H](c1ccc([N+](=O)[O-])cc1)[C@H]1NC(=O)CNC(=O)[C@H](NC(=O)[C@@H](N)Cc2ccc(O)cc2)C(C)(C)SSC(C)(C)[C@H](C(=O)O)NC1=O [listing 2 of 2 here] | 66% | – | – | – | – | – | –
7 | C[C@H](c1ccccc1)[C@@H]1NC(=O)CNC(=O)[C@H](NC(=O)[C@@H](N)Cc2ccc(O)cc2)C(C)(C)SSC(C)(C)[C@H](C(=O)O)NC1=O (stereo in doubt; 4) | 56% | – | – | – | – | – | –
8 | C[C@H](c1ccc([N+](=O)[O-])cc1)[C@H]1NC(=O)CNC(=O)[C@@H](NC(=O)[C@@H](N)Cc2ccc(O)cc2)C(C)(C)SSC(C)(C)[C@@H](C(=O)O)NC1=O (stereo in doubt; 6) | 73% | 25.7 µM | 530 nM | 6.89 nM | 2200 nM | 5.5 nM | 4.59 nM
9 | C[C@H](c1ccc([N+](=O)[O-])cc1)[C@H]1NC(=O)CNC(=O)[C@@H](NC(=O)[C@@H](N)Cc2ccc(O)cc2)C(C)(C)SSC(C)(C)[C@@H](C(=O)O)NC1=O (stereo in doubt; 7) | – | > 10 µM | – | 226 nM | > 10000 nM | 180 nM | 630 nM
